Measured values published in ChEMBL document CHEMBL3244382, “Structural requirements for antileukemic activity among the naturally occurring and semisynthetic maytansinoids” (J Med Chem, 1978).
≈ marks a conversion by molar mass, not a printed value. Calls of active or inactive are those of the source.

Key:
P388 [1] = test: Antitumor activity against mouse P388 cells allografted in PS mouse assessed as median survival time at 400 ug/kg relative to control; assay type: functional
Outline: (§1)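 P388 leukemia (PS) in mice, six mice started per dose group. Read-out is T/C: median survival time of the treated group divided by that of the untreated control group, expressed as a percent. The NIH protocol counts a compound as active when T/C > 125%.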

Mus musculus [2] = test: Toxicity in PS mouse allografted with mouse P388 cells assessed as survival at 25 ug/kg after 4 days; assay type: organism-based; details: in vivo, 0.025 mg/kg, 96 h
Outline: (§2)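 PS (P388) leukemic mice, six started per dose group. Toxicity scored as survivors on the toxicity day over the number of mice started. The toxicity day is normally 4 days after the first injection.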

P388 [3] = test: Antitumor activity against mouse P388 cells allografted in PS mouse assessed as median survival time at 25 ug/kg relative to control; assay type: functional; outline: as §1
Mus musculus [4] = test: Toxicity in PS mouse allografted with mouse P388 cells assessed as survival at 400 ug/kg after 4 days; assay type: organism-based; details: in vivo, 0.4 mg/kg, 96 h; outline: as §2
Mus musculus [5] = test: Toxicity in PS mouse allografted with mouse P388 cells assessed as change in body weight at 100 ug/kg relative to control; assay type: organism-based; details: in vivo, 0.1 mg/kg
Outline: (§3)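 P388 (PS) leukemia in mice, 6 mice per dose group. Weight change is the difference in grams between treated and control animals. Survivors are recorded on toxicity day, normally 4 days after the first injection.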

P388 [6] = test: Antitumor activity against mouse P388 cells allografted in PS mouse assessed as median survival time at 12.5 ug/kg relative to control; assay type: functional; outline: as §1
Mus musculus [7] = test: Toxicity in PS mouse allografted with mouse P388 cells assessed as change in body weight at 200 ug/kg relative to control; assay type: organism-based; details: in vivo, 0.2 mg/kg; outline: as §3
Mus musculus [8] = test: Toxicity in PS mouse allografted with mouse P388 cells assessed as survival at 3.1 ug/kg after 4 days; assay type: organism-based; details: in vivo, 0.0031 mg/kg, 96 h; outline: as §2
Mus musculus [9] = test: Toxicity in PS mouse allografted with mouse P388 cells assessed as change in body weight at 50 ug/kg relative to control; assay type: organism-based; details: in vivo, 0.05 mg/kg; outline: as §3
Mus musculus [10] = test: Toxicity in PS mouse allografted with mouse P388 cells assessed as change in body weight at 6.2 ug/kg relative to control; assay type: organism-based; details: in vivo, 0.0062 mg/kg; outline: as §3
P388 [11] = test: Antitumor activity against mouse P388 cells allografted in PS mouse assessed as median survival time at 100 ug/kg relative to control; assay type: functional; outline: as §1
Paracentrotus lividus = test: Antimitotic activity against sea urchin eggs assessed as drug level causing inhibition of mitosis; assay type: functional; details: Egg
P388 [12] = test: Antitumor activity against mouse P388 cells allografted in PS mouse assessed as median survival time at 200 ug/kg relative to control; assay type: functional; outline: as §1
KB = test: Cytotoxicity against human KB cells; assay type: functional; details: read-out: ED50 (the source's name)
Mus musculus [13] = test: Toxicity in PS mouse allografted with mouse P388 cells assessed as survival at 6.2 ug/kg after 4 days; assay type: organism-based; details: in vivo, 0.0062 mg/kg, 96 h; outline: as §2
Mus musculus [14] = test: Toxicity in PS mouse allografted with mouse P388 cells assessed as change in body weight at 3.1 ug/kg relative to control; assay type: organism-based; details: in vivo, 0.0031 mg/kg; outline: as §3
Mus musculus [15] = test: Toxicity in PS mouse allografted with mouse P388 cells assessed as survival at 12.5 ug/kg after 4 days; assay type: organism-based; details: in vivo, 0.0125 mg/kg, 96 h; outline: as §2
Mus musculus [16] = test: Toxicity in PS mouse allografted with mouse P388 cells assessed as change in body weight at 12.5 ug/kg relative to control; assay type: organism-based; details: in vivo, 0.0125 mg/kg; outline: as §3
P388 [17] = test: Antitumor activity against mouse P388 cells allografted in PS mouse assessed as median survival time at 3.1 ug/kg relative to control; assay type: functional; outline: as §1
Mus musculus [18] = test: Toxicity in PS mouse allografted with mouse P388 cells assessed as survival at 50 ug/kg after 4 days; assay type: organism-based; details: in vivo, 0.05 mg/kg, 96 h; outline: as §2
Mus musculus [19] = test: Toxicity in PS mouse allografted with mouse P388 cells assessed as change in body weight at 400 ug/kg relative to control; assay type: organism-based; details: in vivo, 0.4 mg/kg; outline: as §3
P388 [20] = test: Antitumor activity against mouse P388 cells allografted in PS mouse assessed as median survival time at 50 ug/kg relative to control; assay type: functional; outline: as §1
Mus musculus [21] = test: Toxicity in PS mouse allografted with mouse P388 cells assessed as change in body weight at 25 ug/kg relative to control; assay type: organism-based; details: in vivo, 0.025 mg/kg; outline: as §3
P388 [22] = test: Antitumor activity against mouse P388 cells allografted in PS mouse assessed as median survival time at 6.2 ug/kg relative to control; assay type: functional; outline: as §1
Tubulin (Homo sapiens) = Tubulin (Homo sapiens) (UniProt P68371+Q9H4B7+P0DPH7+P68366+Q13509+Q71U36+P04350+Q3ZCM7+P07437+P68363+Q9BQE3+Q6PEY2+Q13885+Q9BVA1+Q9BUF5); test: Inhibition of brain tubulin polymerization (unknown origin) at 37 degC by spectrophotometry
Mus musculus [23] = test: Toxicity in PS mouse allografted with mouse P388 cells assessed as survival at 100 ug/kg after 4 days; assay type: organism-based; details: in vivo, 0.1 mg/kg, 96 h; outline: as §2
Mus musculus [24] = test: Toxicity in PS mouse allografted with mouse P388 cells assessed as survival at 200 ug/kg after 4 days; assay type: organism-based; details: in vivo, 0.2 mg/kg, 96 h; outline: as §2
P388 [25] = test: Antitumor activity against mouse P388 cells allografted in PS mouse assessed as median survival time at 1.6 ug/kg relative to control; assay type: functional; outline: as §1
Mus musculus [26] = test: Toxicity in PS mouse allografted with mouse P388 cells assessed as survival at 1.6 ug/kg after 4 days; assay type: organism-based; details: in vivo, 0.0016 mg/kg, 96 h; outline: as §2
Mus musculus [27] = test: Toxicity in PS mouse allografted with mouse P388 cells assessed as change in body weight at 1.6 ug/kg relative to control; assay type: organism-based; details: in vivo, 0.0016 mg/kg; outline: as §3

| SMILES | T/C (P388 [1]) [%] | Activity (Mus musculus [2]) | T/C (P388 [3]) [%] | Activity (Mus musculus [4]) | Activity (Mus musculus [5]) [g] | T/C (P388 [6]) [%] | Activity (Mus musculus [7]) [g] | Activity (Mus musculus [8]) | Activity (Mus musculus [9]) [g] | Activity (Mus musculus [10]) [g] | T/C (P388 [11]) [%] | Activity (Paracentrotus lividus) | T/C (P388 [12]) [%] | EC50 (KB) [ng/mL] | Activity (Mus musculus [18]) | Activity (Mus musculus [19]) [g] | T/C (P388 [20]) [%] | inhibition (Tubulin (Homo sapiens)) | Activity (Mus musculus [23]) | Activity (Mus musculus [24]) | further results |
| --- | --- | --- | --- | --- | --- | --- | --- | --- | --- | --- | --- | --- | --- | --- | --- | --- | --- | --- | --- | --- | --- |
| COc1cc2cc(c1Cl)N(C)C(=O)CC(O)C1(C)OC1C(C)C1CC(O)(NC(=O)O1)C(OC)/C=C/C=C(\C)C2 (configuration not stated) [MAYTANSINOL] | 102 | Non-toxic | 94 | Non-toxic | 1.2 | 102 | -1.8 | Non-toxic | -0.4 | 0.5 | 105 | 1 ×10⁻⁵ mol/L | 112 | 190 (≈ 336 nM) | Non-toxic | -2.6 | 112 | Active | Non-toxic | Non-toxic | Activity (Mus musculus [13]): Non-toxic; Activity (Mus musculus [14]): 0.9 g; Activity (Mus musculus [15]): Non-toxic; Activity (Mus musculus [16]): 1.5 g; T/C (P388 [17]): 102%; Activity (Mus musculus [21]): 0.5 g; T/C (P388 [22]): 102% |
| CCCS[C@]12C[C@H](OC(=O)N1)[C@@H](C)[C@@H]1O[C@@]1(C)[C@@H](OC(=O)[C@H](C)N(C)C(C)=O)CC(=O)N(C)c1cc(cc(OC)c1Cl)C/C(C)=C/C=C/[C@H]2OC | 114 | – | – | Non-toxic | 2.8 | – | 0.1 | – | -1.3 | – | 114 | 1 ×10⁻⁸ mol/L | 114 | 0.18 (≈ 0.24 nM) | Non-toxic | -0.7 | 111 | Active | Non-toxic | Non-toxic | – |
| COc1cc2cc(c1Cl)N(C)C(=O)C[C@H](OC(=O)[C@H](C)N(C)C(=O)C(C)C)[C@]1(C)O[C@H]1[C@H](C)[C@@H]1C[C@@](OC)(NC(=O)O1)[C@H](OC)/C=C/C=C(\C)C2 | 136 | Non-toxic | 96 | Non-toxic | -1 | 99 | -0.9 | Non-toxic | -2 | -0.6 | 99 | 1 ×10⁻⁸ mol/L | 100 | 0.16 (≈ 0.218 nM) | Non-toxic | -3 | 99 | Active | Non-toxic | Non-toxic | T/C (P388 [25]): 101%; Activity (Mus musculus [26]): Non-toxic; Activity (Mus musculus [13]): Non-toxic; Activity (Mus musculus [14]): -1.1 g; Activity (Mus musculus [15]): Non-toxic; Activity (Mus musculus [16]): -2.1 g; Activity (Mus musculus [27]): -1.8 g; T/C (P388 [17]): 99%; Activity (Mus musculus [21]): -0.5 g; T/C (P388 [22]): 100% |
| CCCS[C@]12C[C@H](OC(=O)N1)[C@@H](C)[C@@H]1O[C@@]1(C)[C@@H](OC(=O)[C@H](C)N(C)C(=O)C(C)C)CC(=O)N(C)c1cc(cc(OC)c1Cl)C/C(C)=C/C=C/[C@H]2OC | 151 | Non-toxic | 101 | Non-toxic | -1.6 | 95 | -2.4 | Non-toxic | 0.4 | -0.1 | 127 | 1 ×10⁻⁸ mol/L | 151 | 0.31 (≈ 0.398 nM) | Non-toxic | 0.6 | 118 | Active | Non-toxic | Non-toxic | T/C (P388 [25]): 100%; Activity (Mus musculus [26]): Non-toxic; Activity (Mus musculus [13]): Non-toxic; Activity (Mus musculus [14]): 0.6 g; Activity (Mus musculus [15]): Non-toxic; Activity (Mus musculus [16]): 0.6 g; Activity (Mus musculus [27]): 0.8 g; T/C (P388 [17]): 97%; Activity (Mus musculus [21]): 0.7 g; T/C (P388 [22]): <80% |
| CCO[C@]12C[C@H](OC(=O)N1)[C@@H](C)[C@@H]1O[C@@]1(C)[C@@H](OC(=O)[C@H](C)N(C)C(=O)C(C)C)CC(=O)N(C)c1cc(cc(OC)c1Cl)C/C(C)=C/C=C/[C@H]2OC | 149 | – | – | Non-toxic | 3.4 | – | 0.3 | – | 1.3 | – | 109 | 1 ×10⁻⁷ mol/L | 134 | 1.2 (≈ 1.6 nM) | Non-toxic | -0.9 | 100 | Active | Non-toxic | Non-toxic | – |
| COc1cc2cc(c1Cl)N(C)C(=O)C[C@H](OC(=O)[C@H](C)N(C)C(C)=O)[C@]1(C)O[C@H]1[C@H](C)[C@@H]1C[C@@](OC)(NC(=O)O1)[C@H](OC)/C=C/C=C(\C)C2 | 139 | – | – | Non-toxic | -0.9 | – | -0.7 | – | -2.3 | – | 104 | 1 ×10⁻⁸ mol/L | 93 | 0.19 (≈ 0.269 nM) | Non-toxic | -0.9 | 101 | Active | Non-toxic | Non-toxic | – |
